Results of several laboratories.
Lines come from different studies, so protocols differ.
Effect on: cell growth or viability

NCCC(=O)Nc1ccccc1/N=c1\cc(-c2ccc3c(c2)OCO3)oc2ccccc12
inhibition (A549; CCK-8; 1 µM): 3.27%

C[C@H](Nc1ccc2c(c1)OCCn1cc(N3C(=O)OC[C@H]3C(F)F)nc1-2)C(N)=O
EC50 (NCI-H1048; ATP luminescence; 5 days): 0.0003 µM

CN(C)CCNC(=O)c1ccc(-c2nc3ccc4[nH]ncc4c3c3c2CCCC3)cc1
GI50 (EOL1; 72 h): 149 nM

Cc1nc(Nc2ncc(C(=O)Nc3c(C)cccc3Cl)s2)cc(N2CC[C@H](O)C2)n1
inhibition (MEG-01; ATP luminescence; 10 µM; 72 h): 93%

CCCCCCCCCCCCCCCCCCOc1cccc(CC(=O)OCC[N+](CC)(CC)CC)c1
inhibition (NCI-H522; SRB; 10 µM): 61.5%

NCC(=O)Nc1ccccc1/N=c1\cc(-c2ccc3c(c2)OCCO3)oc2ccccc12
inhibition (A549; CCK-8; 1 µM): -0.04%

COc1cc(C=NNC(=O)c2nc3ccccc3s2)ccc1O
cell death (PC-3; MTT; 100 µM; 48 h): 29.4%

Cc1n[nH]c2ccc3nc(-c4ccc(C(=O)NCCN(C)C)cc4)c4c(c3c12)CCCCC4
GI50 (EOL1; 72 h): 107 nM

CCCCCCCCCCCCCCCCCCOCC(COP(=O)([O-])OCC[N+](C)(C)C)OC (stereo not shown)
inhibition (NCI-H522; SRB; 10 µM): 27%

CCC/C(=C\C1=C(OC)C(=O)c2ccccc2C1=O)C(=O)N(CC)CC
GI50 (HUVEC; resazurin; 48 h): 2700 nM

NC(=O)C1CCCN1C(=O)Nc1ccccc1/N=c1\cc(-c2ccc3c(c2)OCCO3)oc2cc(F)ccc12 (stereo not shown)
inhibition (A549; CCK-8; 1 µM): -1.31%

CCCS(=O)(=O)Oc1cc(C=NNC(=O)c2nc3ccccc3s2)ccc1OC
cell death (PC-3; MTT; 100 µM; 48 h): 33%

Cc1n[nH]c2ccc3nc(-c4ccc(C(=O)NCCN(C)C)cc4F)c4c(c3c12)CCCCC4
GI50 (EOL1; 72 h): 72 nM

CCCCCCCCCCCCCCCCCCOc1ccc(CC(=O)OCC[N+]2(C)CCCCC2)cc1
inhibition (NCI-H522; SRB; 10 µM): 10.8%

NCCC(=O)Nc1ccccc1/N=c1\cc(-c2ccc3nc(N)oc3c2)oc2ccccc12
inhibition (A549; CCK-8; 1 µM): 18.6%

CC(C)(C)c1cc(NC(=O)Nc2ccc(-c3cn4c(n3)sc3cc(OCCN5CCOCC5)ccc34)cc2)no1
GI50 (EOL1; 72 h): < 0.1 nM

COc1ccc(C=NNC(=O)c2nc3ccccc3s2)cc1O
cell death (PC-3; MTT; 100 µM; 48 h): 25.1%

CCCCCCCCCCCCCCCCCCOc1ccc(CC(=O)OCC[N+]2(C)CCOCC2)cc1
inhibition (NCI-H522; SRB; 10 µM): 5.79%

CN(C)CCNC(=O)c1ccc(-c2nc3ccc4[nH]ncc4c3c3c2CCCCC3)c(F)c1
GI50 (EOL1; 72 h): 52 nM

CCCCCCCCCCCCCCCCCCOc1ccc(CC(=O)OCCC[N+](C)(C)C)cc1
inhibition (NCI-H522; SRB; 10 µM): 21.6%

Oc1cccc(-c2nc(N3CCOCC3)c3oc4ncccc4c3n2)c1
inhibition (A549; CCK-8; 1 µM): 20.4%

CCCCCCCCCCCCCCCCCCOc1ccc(CC(=O)OCC[N+](C)(C)C)cc1
inhibition (NCI-H522; SRB; 10 µM): 4.28%

C=C(NC(=O)C(=C)NC(=O)c1csc(C2=N[C@@H]3c4csc(n4)[C@H]4NC(=O)c5csc(n5)[C@H]([C@](C)(O)[C@@H](C)O)NC(=O)[C@H]5CSC(=N5)/C(=C/C)NC(=O)[C@H]([C@@H](C)O)NC(=O)c5csc(n5)[C@]3(CC2)NC(=O)[C@H](C)NC(=O)C(=C)NC(=O)[C@H](C)NC(=O)[C@H]([C@@H](C)CC)N[C@@H]2C=Cc3c([C@H](C)O)cc(nc3[C@H]2O)C(=O)O[C@@H]4C)n1)C(N)=O
EC50 (PC-3): 54.6 µM

CNCCC(=O)Nc1ccccc1/N=c1\cc(-c2ccc3nc(N)oc3c2)oc2ccccc12
inhibition (A549; CCK-8; 1 µM): 7.88%

CCCCCCCCCCCCCCCCCCOc1ccccc1CC(=O)OCC[N+](C)(C)C
inhibition (NCI-H522; SRB; 10 µM): 97.8%
